Source: PubChem
beta cell repl = inducers of MIN6 beta-cell proliferation, primary screen, ATP luminescence, uHTS; proliferation, % at 10 µM; 330,000 compounds, 0.29% hits; MIN6 cells proliferation, ATPlite luminescence, 48 h; cells starved in 0.2% serum; 100% = growth in 10% serum;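 active = compounds whose signal lies at least 3.5 SD above the mean of all wells on their plate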
NR1D1 modulator = modulators of Rev-erb alpha DNA binding, primary screen, biochemical, FITC-DNA, fluorescence polarization, uHTS. Nuclear receptor subfamily 1 group D member 1 (Homo sapiens), P20393. Rev-erbα–FITC-DNA binding, 90 min. 370,000 compounds, 0.79% hits. activity, % at 10 µM;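 active = activity above about 14%, limit read from the data; passing the limit was not always enough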
Target sequence (P20393 whole entry, looked up): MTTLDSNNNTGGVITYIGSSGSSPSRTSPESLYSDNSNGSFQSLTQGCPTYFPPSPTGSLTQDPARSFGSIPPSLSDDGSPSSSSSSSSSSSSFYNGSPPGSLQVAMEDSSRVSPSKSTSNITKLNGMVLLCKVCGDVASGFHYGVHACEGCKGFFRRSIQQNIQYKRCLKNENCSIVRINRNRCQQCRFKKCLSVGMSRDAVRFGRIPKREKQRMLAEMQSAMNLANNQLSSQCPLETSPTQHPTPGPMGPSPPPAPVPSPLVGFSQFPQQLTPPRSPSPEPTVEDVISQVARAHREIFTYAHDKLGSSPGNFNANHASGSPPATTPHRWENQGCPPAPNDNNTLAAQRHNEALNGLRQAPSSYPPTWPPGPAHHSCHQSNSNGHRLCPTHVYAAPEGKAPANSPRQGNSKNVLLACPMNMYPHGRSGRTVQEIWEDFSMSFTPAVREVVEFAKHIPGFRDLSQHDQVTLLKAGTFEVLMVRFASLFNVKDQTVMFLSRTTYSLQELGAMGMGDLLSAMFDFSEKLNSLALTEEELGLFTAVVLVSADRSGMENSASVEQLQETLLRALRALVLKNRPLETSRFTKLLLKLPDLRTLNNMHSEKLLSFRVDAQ
PG9 binder = binders of HIV-1 gp120 antibody PG9, primary screen, biochemical, TR-FRET; 360,000 compounds, 0.43% hits; TR-FRET gp120-PG9 antibody binding; AID 624416, 2012; inhibition, % at 6.7 µM; HIV-1 gp120 / PG9 antibody interaction; in the data active = inhibition above about 8.5%
iPSC survival up = enhancers of single-cell hiPSC survival, primary screen, ATPlite luminescence; 100% = ROCK inhibitor wells, 0% = DMSO; survival enhancement, % at 20 µM; 360,000 compounds, 0.044% hits; AID 602274, 2012; in the data active = survival enhancement above about 18%;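 note: cells exposed to compounds for 16 hours before the ATP read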
TAG inh = inhibitors of triacylglycerol accumulation, primary screen, cell-based, uHTS, fluorescence, H9c2; H9c2 cells, Nile Red lipid (TAG) fluorescence; cells loaded with 200 µM oleic acid; inhibition, % at 12.5 µM; 230,000 compounds, 0.66% hits; AID 651582, 2012;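 active = pattern-corrected inhibition of lipid staining of at least 50% with the nuclear-stain viability signal not falling by more than 50%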
T cruzi inh = inhibitors of intracellular T. cruzi growth, primary screen, luminescence, NIH3T3 host cells | T. cruzi beta-gal in NIH3T3, 90 h | inhibition, % (concentration not given with the values) | 300,000 compounds, 1.4% hits;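 active = mean inhibition across valid replicates above about 55%, limit read from the data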;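 note: signal also drops with host cell toxicity which is not excluded here; higher percent means less beta-gal luminescence so fewer parasites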
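System – NIH/3T3 host cells with β-galactosidase reporter T. cruzi · Doses – single 50 nL compound addition per well in DMSO · Reagent – 5000 T. cruzi trypomastigotes/well · Medium – Low-serum DMEM with 2% FBS · Timing – ≥90 h infection period, 3 h prior cell attachment · Evaluation – parasite load inhibition, % · Technique – GalScreen luminescence, 60 min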
NR1D1 mod conf = modulators of Rev-erb alpha DNA binding, confirmation, biochemical, FITC-DNA, fluorescence polarization, single point; shares compounds with NR1D1 modulator; 90 min; activation, % at 25 µM; 3,000 compounds, 61% hits;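 active = activation at or above a set limit, or at least 3 SD above the negative control mean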
RORg counter = modulation of RORgamma DNA binding, dose response, counter-screen for Rev-erb alpha modulator project, biochemical, fluorescence polarization, FITC-DNA | 910 compounds, 8% hits | shares compounds with NR1D1 modulator | purified RORgamma protein-FITC-DNA binding | IC50, µM;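 active = Compounds whose fitted half-maximal concentration for disrupting protein-DNA binding is below 10 micromolar; the record names Rev-erb in its text, so the target is in doubt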
Each line names hits and unclear results; the compound was inactive in the other large screens (follow-up assays come after a bar, where shown). Most compounds without a hit are left out; they make up all but 2.9% or so of the library.

Cc1ccc(/C(O)=C2/C(=O)C(=O)N(c3ccccn3)C2c2ccc(F)cc2)cc1 (stereo unspecified)	none (no result: TAG inh)
Cc1ccc2nsnc2c1NC(=O)c1sc2ccccc2c1Cl	NR1D1 modulator 31 (no result: TAG inh) | NR1D1 mod conf 32 | RORg counter inactive
O=C(NCCc1ccccc1)c1ccc2c(c1)S(=O)(=O)c1cc(Cl)ccc1C2=O	NR1D1 modulator 68 (no result: T cruzi inh) | NR1D1 mod conf 63 | RORg counter inactive
CC(=O)N1CCc2c(sc(NC(=O)c3ccc([N+](=O)[O-])o3)c2C#N)C1	none (no result: beta cell repl)
COc1cccc2cc(-c3nnc(SCC(=O)Nc4cc(C(F)(F)F)ccc4Cl)n3N)oc12	none
O=C(CCN1CCOCC1)c1ccc(Br)cc1	none
CCOc1ccc(-c2nnn(CC(=O)c3cc(OC)ccc3OC)n2)cc1	NR1D1 modulator 18.9 (no result: TAG inh) | NR1D1 mod conf inactive
CC1=NN(C(=O)c2ccccc2C)C(O)(c2ccc(Cl)cc2)C1 (stereo unspecified)	none (no result: TAG inh)
CCC(C)(C)c1ccc(OCCCC[n+]2cccc(C)c2)c(C(C)(C)CC)c1	NR1D1 modulator 33.5, T cruzi inh 59.6 (no result: beta cell repl) | NR1D1 mod conf 44.2 | RORg counter inactive
COc1cc(SC)ccc1C(=O)Nc1ccc(Cl)cn1	NR1D1 modulator 18 | NR1D1 mod conf 34 | RORg counter inactive
S=C1NC2=C(CCC/C2=C\c2ccccc2)C(c2ccccc2)N1 (stereo unspecified)	none (no result: TAG inh)
COc1ccc(-c2ccc(-c3noc(-c4cccc(OC)c4)n3)c(OC)n2)cc1	NR1D1 modulator 52 (no result: TAG inh) | NR1D1 mod conf inactive
O=C(c1ccc2c(=O)n(Cc3ccccc3Cl)c(=S)[nH]c2c1)N1CCOCC1	NR1D1 modulator 32 (no result: TAG inh) | NR1D1 mod conf 27
O=C(Nc1nnc(-c2ccc(Br)cc2)o1)c1cccc(N2C(=O)CCC2=O)c1	NR1D1 modulator 18 | NR1D1 mod conf inactive
COc1cccc(C(=O)CSc2nnc(-c3cc(OC)cc(OC)c3)o2)c1	NR1D1 modulator 27 (no result: TAG inh) | NR1D1 mod conf 36 | RORg counter inactive
O=C(C#Cc1ccccc1)c1ccc([N+](=O)[O-])cc1	none
Cc1ccc(/C=N/c2sc(Cc3ccccc3)c(C)c2C(N)=O)o1	NR1D1 modulator 29 (no result: TAG inh) | NR1D1 mod conf inactive
CC1CCN(c2ccc3nnc(CCC(=O)Nc4ccc(F)c(F)c4)n3n2)CC1	NR1D1 modulator 28 (no result: TAG inh) | NR1D1 mod conf inactive
CC(=O)N1c2ccccc2Oc2cc3ccccc3cc21	none (no result: TAG inh)
COc1ccc2c(/C=C/c3cc[n+](C)cc3)c[nH]c2c1	NR1D1 modulator 46 (no result: TAG inh) | NR1D1 mod conf 31 | RORg counter inactive
CN(C)c1ccc(N=C/C=C2/N(C)c3ccccc3C2(C)C)cc1	NR1D1 modulator 25 (no result: beta cell repl) | NR1D1 mod conf inactive
COc1ccc(-c2c(C)nn(-c3ccccc3)c2N)cc1	none (no result: TAG inh)
Cc1nnsc1C(=O)N/N=C/c1ccccc1	none
O=C(Nc1ccccc1)Nc1ncc([N+](=O)[O-])s1	NR1D1 modulator 23 | NR1D1 mod conf inactive
CC(C)CSc1ncccc1-c1nc2ccccc2[nH]1	NR1D1 modulator 16.8 (no result: beta cell repl, PG9 binder, iPSC survival up, TAG inh, T cruzi inh) | NR1D1 mod conf 11.3
CCCCN(C(=O)c1ccc(Br)o1)C1CCS(=O)(=O)C1 (stereo unspecified)	none
